# Screening data as filed in PubChem BioAssay.
# The entries come from a sample that favours hits as a whole.
# NOD2-RIPK2 inh: blocks binding of human NOD2 to RIPK2; O43353; CHO BLA complementation NOD2-RIPK2, CCF4 ratio; inhibition, % at 4.98 µM; 0.38% of 360,000 active; AID 624267; in the data active means inhibition above about 21%;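 further: 0% = vehicle only and 100% = reference blocker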
# TLR4-MyD88 BLA: inhibitors of human TLR4-MyD88 binding; O00206+Q99836; HeLa CL3-4 TLR4/MyD88 BLA complementation, FRET ratio; inhibition, % at 8.4 µM; 0.18% of 200,000 active; AID 861; in the data active means inhibition above about 25%;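 further: 0% = vehicle and 100% = reference inhibitor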
# CHOP inhibitor: blocks CHOP induction under ER stress; CHO-K1 CHOP-promoter luciferase, tunicamycin-induced, 15-18 h; inhibition, % at 10 µM; 3.8% of 220,000 active;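 active means compounds that reduced the stress-induced luciferase reporter signal by more than about 70% of percent inhibition, limit read from the data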;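 further: 0% = tunicamycin plus vehicle and 100% = wells without tunicamycin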
# TLR9-MyD88 inh: inhibitors of human TLR9-MyD88 binding | Q9NR96+Q99836 | CHO BLA complementation TLR9-MyD88, CCF4 FRET ratio | inhibition, % at 4.98 µM | 0.21% of 340,000 active | AID 504734;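 active means inhibition above the mean over all tested compounds plus 3 SD, cut at about 21% in these data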;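 further: 0% = DMSO only wells and 100% = clavulanate BLA inhibitor control wells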
# Target sequence (Q99836 whole entry, looked up): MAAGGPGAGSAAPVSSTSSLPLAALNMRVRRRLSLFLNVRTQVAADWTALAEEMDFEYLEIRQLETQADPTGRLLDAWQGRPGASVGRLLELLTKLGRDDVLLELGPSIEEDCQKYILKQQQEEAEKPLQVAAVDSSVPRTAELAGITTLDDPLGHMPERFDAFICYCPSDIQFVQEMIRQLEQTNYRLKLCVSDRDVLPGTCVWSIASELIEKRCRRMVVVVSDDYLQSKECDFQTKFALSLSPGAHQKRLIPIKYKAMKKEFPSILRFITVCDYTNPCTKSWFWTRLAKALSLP
# Target sequence (Q9NR96 whole entry, looked up): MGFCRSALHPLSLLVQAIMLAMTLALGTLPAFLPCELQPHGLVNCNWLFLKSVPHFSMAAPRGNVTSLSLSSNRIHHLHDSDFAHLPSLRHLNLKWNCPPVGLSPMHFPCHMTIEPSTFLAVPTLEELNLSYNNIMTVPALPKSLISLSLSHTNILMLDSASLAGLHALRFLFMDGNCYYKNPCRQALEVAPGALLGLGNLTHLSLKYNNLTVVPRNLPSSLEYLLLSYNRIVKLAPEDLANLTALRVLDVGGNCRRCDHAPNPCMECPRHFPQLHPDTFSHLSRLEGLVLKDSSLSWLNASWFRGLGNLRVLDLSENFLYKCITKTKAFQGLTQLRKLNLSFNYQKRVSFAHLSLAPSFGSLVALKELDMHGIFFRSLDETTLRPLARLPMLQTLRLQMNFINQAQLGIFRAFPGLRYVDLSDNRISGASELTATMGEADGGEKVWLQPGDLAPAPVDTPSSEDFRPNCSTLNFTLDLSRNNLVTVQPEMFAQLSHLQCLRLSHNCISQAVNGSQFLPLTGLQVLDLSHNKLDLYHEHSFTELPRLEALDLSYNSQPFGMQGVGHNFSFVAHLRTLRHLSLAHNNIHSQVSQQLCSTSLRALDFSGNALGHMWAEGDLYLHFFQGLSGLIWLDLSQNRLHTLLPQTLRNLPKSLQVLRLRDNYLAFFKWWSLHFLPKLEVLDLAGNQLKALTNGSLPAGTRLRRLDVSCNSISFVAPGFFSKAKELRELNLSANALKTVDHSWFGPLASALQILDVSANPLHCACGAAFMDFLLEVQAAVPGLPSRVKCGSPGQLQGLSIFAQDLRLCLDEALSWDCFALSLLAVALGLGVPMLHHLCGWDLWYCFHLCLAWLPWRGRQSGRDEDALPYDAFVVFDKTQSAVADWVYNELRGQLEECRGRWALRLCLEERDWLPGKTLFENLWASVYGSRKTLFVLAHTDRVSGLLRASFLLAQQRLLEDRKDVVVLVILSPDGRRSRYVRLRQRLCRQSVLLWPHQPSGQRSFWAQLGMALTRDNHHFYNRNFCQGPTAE
# UPR XBP1 act: activators of adaptive arm of unfolded protein response (XBP1); CHO-XBP1 luciferase reporter, IRE1-XBP1 UPR activation, luminescence; percent of tunicamycin response, DMSO as zero; activation, % at 20 µM; 0.33% of 330,000 active; AID 463104;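 active means versus positive control, 20 µM dose yields 30% or more activation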;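 further: 100% = tunicamycin at 10 µg/mL and 0% = DMSO only wells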
#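 Material: CHO-XBP1 cells stably carrying IRE1-XBP1-driven luciferase reporter / Amount: 1000 cells per well / Compound: 20 µM, 1% DMSO / Times: 6 h treatment, 37 °C / Detection: luciferase luminescence / Measure: % activation of reporter signal versus tunicamycin and DMSO controls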
# CHOP UPR activ: apoptotic UPR (CHOP) activation. CHO-CHOP luciferase reporter, luminescence; percent of tunicamycin response over DMSO baseline. activation, % at 10 µM. 0.34% of 330,000 active. AID 449763;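 active means at 10 µM dose, activation of 40% or more, normalized to positive control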;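 further: 100% = tunicamycin at 10 µg/mL and 0% = DMSO alone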
#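 System: CHO-CHOP luciferase reporter cell line | Buffer or medium: F12 medium containing 10% fetal bovine serum | Doses: One dose, 10 µM in 0.5% DMSO | Times: 6 h compound exposure at 37 °C after overnight seeding | Signal: Luciferase luminescence | Read-out: % activation vs tunicamycin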
# XBP1 UPR conf: confirmation of adaptive unfolded protein response (XBP1) activators; shares compounds with UPR XBP1 act; CHO-XBP1 IRE1-XBP1 luciferase reporter, luminescence; activation, % at 20 µM; 63% of 1,000 active;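 active means reporter signal at least 30% of the positive control's activation in two or more of four replicate wells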;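 further: plate controls were DMSO negative control for no effect and tunicamycin 10 µg/mL positive control for full effect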
# TLR9-MyD88 conf: confirmation of human TLR9-MyD88 binding inhibitors | 51% of 680 active | AID 540250 | inhibition, % at 4.98 µM | CHO TLR9/MyD88 BLA complementation, CCF4 FRET ratio | shares compounds with TLR9-MyD88 inh;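 active means mean inhibition across three repeats above about 21% taken from the earlier screen, limit read from the data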;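 further: blue over green emission ratio reports constitutive TLR9 MyD88 association via BLA complementation; 0% = DMSO vehicle wells and 100% = clavulanate BLA inhibitor wells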
# BLA counter-1: counter-screen for TLR9-MyD88 inhibitors: non-selective beta-lactamase inhibitors; CHO-BLA cells, CCF4 FRET ratio, BLA reporter; 7% of 680 active; AID 540251; inhibition, % at 4.98 µM; shares compounds with TLR9-MyD88 inh;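 active means mean inhibition above a 50% cutoff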;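 further: counterscreen of TLR9-MyD88 hits on CMV-driven BLA in CHO-K1 cells; 0% = DMSO alone and 100% = clavulanate blocking BLA; higher means less blue over green ratio so more BLA blockade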
# TLR9 CHO tox: counter-screen for TLR9-MyD88 inhibitors: cytotoxicity in CHO cells; shares compounds with TLR9-MyD88 inh; luminescence; inhibition, % at 4.98 µM; 39% of 680 active; in the data active means inhibition above about 11%
# NOD2-RIPK2 conf: confirmation of human NOD2-RIPK2 interaction inhibitors. shares compounds with NOD2-RIPK2 inh. CHO cells, NOD2-RIPK2 BLA complementation, CCF4 FRET. inhibition, % at 4.98 µM. 70% of 1,200 active;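 active means mean inhibition across replicates above a set limit taken from the earlier primary screen, cut at about 21% in these data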;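 further: 0% = DMSO-only wells and the high end = clavulanate BLA-blocked wells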
# BLA counter-2: hits BLA reporter in NOD2-RIPK2 inhibitor counterscreen; 57% of 1,200 active; inhibition, % at 4.98 µM; shares compounds with NOD2-RIPK2 inh; CHO BLA reporter, CCF4 FRET ratio;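 active means mean inhibition above the low-control mean inhibition plus three low-control SD, cut at about 11% in these data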;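 further: 0% = DMSO only wells and 100% = clavulanate high control wells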
# An asterisk follows results filed as active; / = no result given.
SMILES,NOD2-RIPK2 inh,TLR4-MyD88 BLA,CHOP inhibitor,TLR9-MyD88 inh,UPR XBP1 act,CHOP UPR activ,TLR9-MyD88 conf,BLA counter-1,TLR9 CHO tox,others
CCC/C(C#Cc1ccc(N(C)C)cc1)=C1/c2ccccc2C(=O)N1c1ccccc1,40*,/,/,29*,-1,-1,56*,57*,3,NOD2-RIPK2 conf=49*;BLA counter-2=60*
CCOc1ccccc1CNC(=O)C1CCN(c2nnc(C)c3c(C)n(-c4ccc(C)cc4)nc23)CC1,37*,/,/,-6,64*,35,/,/,/,XBP1 UPR conf=85*;NOD2-RIPK2 conf=35*;BLA counter-2=12*
CCN(CC)c1ccc(-c2nn3c(-c4ccccc4OC)nnc3s2)cc1,23*,-9,/,-4,30*,2,/,/,/,XBP1 UPR conf=32*;NOD2-RIPK2 conf=14;BLA counter-2=-7
COc1ccc(-c2cc(C#N)nc(Cl)n2)cc1,28*,/,-41,6,30*,5,/,/,/,XBP1 UPR conf=27;NOD2-RIPK2 conf=40*;BLA counter-2=-1
NC(=O)C1CCN(c2ccc3c(c2)S(=O)(=O)c2ccccc2C3=O)CC1,1,/,/,23*,12,2,6,5,0,
Cc1noc2ncnc(Sc3c(Cl)cccc3Cl)c12,37*,10,-133,23*,-4,7,22*,6,8,NOD2-RIPK2 conf=34*;BLA counter-2=-13
Clc1ccc(NCc2cccnc2)c(Cl)c1,-5,/,/,-1,-1,0,/,/,/,
Cc1ccsc1/C=N/Nc1nc(Cl)c(Cl)cc1Cl,-18,9,44,8,1,4,/,/,/,
Cc1cnc(-c2nc3ccccc3n2C(C(=O)NC(C)(C)C)c2cc3ccccc3o2)cn1 (configuration not stated),-5,/,/,/,/,/,/,/,/,
CCOC(=O)c1cc(-c2ccccc2)sc1NC(=O)c1ccc(OC)cc1,/,-2,25,/,151*,36,/,/,/,XBP1 UPR conf=118*
CCOC(=O)C1CCN(Cc2ccc(OCc3ccccc3)c(OC)c2)CC1,5,/,/,5,-3,2,/,/,/,
O=C(Nc1ccc2c(c1)CCC2)C1CCN(c2c3c(nc4ncnn24)CCC3)CC1,-5,-13,/,-6,-1,-1,/,/,/,
CCc1cc(-c2nc(N)ncc2-c2csc(C)n2)c(O)cc1OC,-10,-16,6,-3,7,4,/,/,/,
FC(F)(F)c1ccccc1Cc1c(C2CCCCC2)nc2ccc(Br)cn12,-15,/,/,/,/,/,/,/,/,
O=C1C(SCCO)=C(SCCO)C(=O)c2ccccc21,84*,/,-5,64*,-7,-12,84*,17,99*,NOD2-RIPK2 conf=92*;BLA counter-2=34*
C[C@H]1CN([C@@H](C)CO)C(=O)CCCn2nncc2CO[C@@H]1CN(C)Cc1cccc2c1OCCCO2,9,/,/,7,/,/,/,/,/,
O=C1C=CC2(O[C@H](c3ccccc3)[C@@H](c3ccccc3)O2)[C@H](Sc2ccccc2O)C1,92*,/,/,40*,/,/,38*,23,100*,NOD2-RIPK2 conf=91*;BLA counter-2=40*
O=C1C=CC2(C=C1)O[C@H](Cc1ccccc1)[C@@H](Cc1ccccc1)O2,89*,/,/,26*,/,/,39*,26,99*,NOD2-RIPK2 conf=91*;BLA counter-2=29*
